The term stoichiometry N denotes a count of units in the complex or per binding partner.

Values joined by “and” are separate entries in the source; they are usually repeats but may differ in a detail not shown here. Equal entries are not always repeated. Ends that are not written are not given here.

The test system of one data set is Ctf4CTD. Briefly: Analytical gel filtration of Ctf4CTD - GINS. It counts as binding, yeast (S. cerevisiae). The note with it: Superdex S200, 20 mM HEPES pH 7.2, 140 mM KCl, full-length or N-terminally truncated Sld5. In general terms: Size exclusion chromatography separates by hydrodynamic size, large species first.
In data set [1] the target is T1, Ctf4 N-terminal deletion (Ctf4CTD, aa 461-927) (S. cerevisiae, UniProt Q01454 461-927).
T1 sequence: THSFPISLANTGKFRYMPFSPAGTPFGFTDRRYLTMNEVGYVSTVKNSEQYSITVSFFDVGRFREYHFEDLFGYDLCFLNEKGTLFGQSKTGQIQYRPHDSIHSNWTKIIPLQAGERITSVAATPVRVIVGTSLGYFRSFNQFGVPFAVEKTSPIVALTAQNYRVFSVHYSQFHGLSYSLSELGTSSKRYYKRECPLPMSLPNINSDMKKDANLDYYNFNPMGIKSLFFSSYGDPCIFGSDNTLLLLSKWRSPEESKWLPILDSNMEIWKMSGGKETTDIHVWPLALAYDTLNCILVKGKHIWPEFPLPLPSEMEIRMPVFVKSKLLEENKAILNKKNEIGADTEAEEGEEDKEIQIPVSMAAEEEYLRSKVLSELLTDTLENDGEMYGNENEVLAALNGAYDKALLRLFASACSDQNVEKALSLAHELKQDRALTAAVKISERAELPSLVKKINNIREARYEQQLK
Kind of data set: negative-stain single-particle electron microscopy.

Data set [2] is described as follows: Native mass spectrometry, oligomeric state. It counts as physicochemical, yeast (S. cerevisiae). The note with it: nano-electrospray, 500 mM ammonium acetate.
Data set [3] in a line: Multi-angle laser scattering. The note with it: size exclusion chromatography - MALS. It counts as physicochemical, yeast (S. cerevisiae). In short, it runs like this: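 Recombinant His-tagged full-length yeast Ctf4, expressed in E. coli BL21(DE3)-CodonPlus (1 mM IPTG, 37°C, 2 h), purified by Ni-NTA, Mono Q ion exchange and Superdex 200 gel filtration. About 100 μg loaded onto an HPLC size-exclusion column equilibrated in 150 mM NaCl, 20 mM Tris pH 8.0, 1 mM DTT. Eluate read by 8-angle light scattering and refractive index detectors.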

Data set [4] addresses T2, fluorescein-labelled yeast Sld5 peptide (1-19) (S. cerevisiae).
T2 peptide: fluorescein-MDINIDDILAELDKETTAV
Briefly: fluorescence polarisation. On the technique in general: Fluorescence polarisation rises when a labelled molecule tumbles more slowly, as on binding a larger partner.

The data set “SEC-MALS” deals with the molecule itself. Kind of data set: SEC-MALS.

B1: GINSPsf1ΔC (Strep III-tagged, for electron microscopy) (complex)
chain 1: MGYYDIDDVLADGTEFPCKFQYDIPGLGYLENNPGRPITKNTKLSLPLWLARILAIVGGDEALVDEEPVPFVELLPPDMFSTKVMNAIKTDPVALDLHSINSHFFSLAIKWIMLFSEKELANVVSELLLQRAQELNHHASSLSIDLNADSTGKNSANTNIATSTFLLKLEEMEKEIYKKSHESYKDTKRWMFKK
chain 2: MYGDLGNKLVLEAKRTKQLYARSNQDVNLPMYHEDIIRNILKEVSNLRKNTEYLKEQQQLGMLDDKVAKCQYFVTLLCMERNKRCLLAYQRLRTDILDSMAWNNNGLDLMSSITFSQQDTNNLSHQEQEYLKEYCDLITDLKSGDLVDIDLSGSLVPPSDVFID
chain 3: MSLPAHLQQTFSPEEIQFIVENEPIKIFPRITTRQKIRGDDRGTGNHTRWQLITTDDKALNNMVAMRSTEVVLWIALLLKQQSKCSIVAPQWLTTKELDRKIQYEKTHPDRFSELPWNWLVLARILFNKAKDDFHDPIHELRGKIQDLREIRQIKVLKGLKYLNESHLQLDNLSLLEINELRPFITEIMDKLREIHTASLTAGTENDEEEFNI
chain 4: MDINIDDILAELDKETTAVDSTKITQGSSSTTHRDANTIVGSSLDLNDKTQIYVSPQQDFSDLMKSWKNERCSPELLPYPHQLMKRLLNRISMQSQLIENISMGFLDMQNASNANPPMPNESKLPLLCMETELERLKFVIRSYIRCRLSKIDKFSLYLRQLNEDENSLISLTDLLSKDEIKYHDTHSLIWLKLVNDSILKYMPEELQAINDTEGSVNMIDEPDWNKFVFIHVNGPPDGKWNEDPLLQENEFGKPCYTVTIPDLKEEVELTIGSIYVMRYEVIRDLLRDDKVALI
For the molecule B1, the “Ctf4 - GINS interaction” value in the data set on Ctf4CTD is recorded as “dependent upon the unstructured tail at the N-terminus of the Sld5 subunit of GINS”. The “stoichiometry N” value in data set [1] was 1 copies of GINS per Ctf4CTD trimer and 2 copies of GINS per Ctf4CTD trimer and 3 copies of GINS per Ctf4CTD trimer.

B2: Ctf4CTD (yeast Ctf4 amino acids 471 to 927) (domain or fragment)
chain: TGKFRYMPFSPAGTPFGFTDRRYLTMNEVGYVSTVKNSEQYSITVSFFDVGRFREYHFEDLFGYDLCFLNEKGTLFGQSKTGQIQYRPHDSIHSNWTKIIPLQAGERITSVAATPVRVIVGTSLGYFRSFNQFGVPFAVEKTSPIVALTAQNYRVFSVHYSQFHGLSYSLSELGTSSKRYYKRECPLPMSLPNINSDMKKDANLDYYNFNPMGIKSLFFSSYGDPCIFGSDNTLLLLSKWRSPEESKWLPILDSNMEIWKMSGGKETTDIHVWPLALAYDTLNCILVKGKHIWPEFPLPLPSEMEIRMPVFVKSKLLEENKAILNKKNEIGADTEAEEGEEDKEIQIPVSMAAEEEYLRSKVLSELLTDTLENDGEMYGNENEVLAALNGAYDKALLRLFASACSDQNVEKALSLAHELKQDRALTAAVKISERAELPSLVKKINNIREARYEQQLK
In the case of B2, the “oligomeric state in solution (native mass spectrometry)” value in data set [2] was “stable trimer in solution”. Also, the “oligomeric state in solution (MALS)” value in data set [3] is recorded as “stable trimer in solution”. Besides, the “fold tighter association than the Pol1 motif” value in data set [4] was around 5 fold. In addition, in the data set “SEC-MALS”, the “stoichiometry N” value was determined as 3.

These data come from paper PMC4059944 (Nature, 2014).
